# Experimental data reported in ChEMBL document CHEMBL4616679, “Fragment Screening Hit Draws Attention to a Novel Transient Pocket Adjacent to the Recognition Site of the tRNA-Modifying Enzyme TGT” (J Med Chem, 2020).
# Assay: Inhibition of Zymomonas mobilis tRNA-guanine transglycosylase expressed in Escherichia coli cells BL21-CodonPlus (DE3)-RIPL in presence of and tRNATyr [-3H]-guanine incubated for 60 mins by liquid scintillation counting based radioactive assay
# Summary of the method: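 Z. mobilis TGT (Strep-tag II removed by thrombin) at 9–150 nM, chosen by expected affinity; tRNA^Tyr held at 1.5 µM with saturating [8-³H]-guanine at 10 µM in 100 mM HEPES pH 7.3, 20 mM MgCl₂, 0.037% (v/v) Tween 20. Four 15 µL aliquots taken at 60 min intervals; guanine incorporation into tRNA read by liquid scintillation counting; Ki from reduction of incorporation rate.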
row,Structure (SMILES),Ki [µM]
1,Nc1nc2cc3[nH]c(NCCN4CCOCC4)nc3cc2c(=O)[nH]1,0.006
2,CNc1nc2cc3c(=O)[nH]c(N)nc3cc2[nH]1,0.058
3,CNc1nc2cc3c(=O)[nH]cnc3cc2[nH]1,7
4,NC(=O)c1ccc2nc(NCCN3CCOCC3)[nH]c2c1,544
5,CNC(=O)c1ccc2nc(NCCN3CCOCC3)[nH]c2c1,264
6,N=C(N)Nc1ccc2[nH]c(NCCN3CCOCC3)nc2c1,58
7,CNc1nc2ccc(C(=O)NN)cc2[nH]1,283
8,CNc1nc2ccc(C(N)=O)cc2[nH]1,300
9,NNC(=O)c1ccc2nc(NCCN3CCOCC3)[nH]c2c1,282
10,CNC(=O)c1ccc2nc(NC)[nH]c2c1,270
11,CNc1nc2cc3c(cc2[nH]1)CNC(N)=N3,17
12,CNc1nc2cc(NC(=N)N)ccc2[nH]1,19
13,CC#CC1NC(N)=Nc2cc3nc(NC)[nH]c3cc21 (racemic),48
